Bioassay records from PubChem BioAssay.
MrgX1 ag: agonists of human MrgX1 receptor; Q96LB2; MrgX1-HEK293 cells, Fluo-4 calcium fluorescence, agonist mode; stronger effect = higher value; B-score at 10 µM; 310,000 tested, 0.44% active; AID 588627;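 active = calcium response B-score plate-corrected fluorescence ratio at least 3 library SD, with starting fluorescence B-score inside 5 SD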
Target sequence (Q96LB2 whole entry, looked up): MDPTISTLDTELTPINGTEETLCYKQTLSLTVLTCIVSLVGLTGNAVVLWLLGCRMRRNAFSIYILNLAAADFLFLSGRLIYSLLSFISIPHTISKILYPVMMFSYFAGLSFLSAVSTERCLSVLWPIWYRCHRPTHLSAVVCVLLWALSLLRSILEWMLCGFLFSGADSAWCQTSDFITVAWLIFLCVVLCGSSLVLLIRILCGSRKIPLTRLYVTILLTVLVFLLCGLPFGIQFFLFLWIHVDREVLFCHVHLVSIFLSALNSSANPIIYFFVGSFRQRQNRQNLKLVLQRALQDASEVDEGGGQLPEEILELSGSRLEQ
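Test system: HEK293 cells stably expressing human MrgX1 receptor; amount: 15,000 cells per well; doses: compound delivered in addition one of three; times: overnight plating before 1 h dye loading; detection: Fluo-4 NW calcium-flux fluorescence, kinetic read; read-out basis: B-scored fluorescence response ratio; controls: positive and negative controls per plate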
MrgX1 allo act: allosterically activates human MrgX1 receptor signaling. MrgX1-HEK293, Fluo-4 calcium flux, FDSS; stronger effect = higher value. B-score at 10 µM. 310,000 tested, 0.63% active. AID 588675;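 active = plate-corrected calcium response at least 3 library SD above typical, normal starting fluorescence, not activating the receptor alone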;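 note: compound read alongside a low EC10 to EC30 dose of BAM8-22 agonist; peak minus trough fluorescence over baseline measured at the second addition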
RGS4 act: RGS4 potentiation or activation. HEK293 M3R/inducible RGS4, carbachol calcium flux Fluo4; stronger effect = lower value. B-score at 10 µM. 310,000 tested, 0.92% active. AID 463111;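 active = B-score of the integrated calcium signal more than 4 SD below the library mean, with starting fluorescence not abnormally high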;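 note: negative B-score means reduced calcium response which marks RGS4 activation or potentiation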
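Assay system: Inducible-RGS4 HEK293 cells carrying M3 receptor | Schedule: Compound preincubation 20 min at room temperature before agonist | Signal: Kinetic calcium fluorescence imaging with Fluo4-AM dye, 2 µM | Read-out basis: B score from integrated fluorescence ratio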
MrgX1 antag: antagonists of human MrgX1 receptor; B-score at 10 µM; Q96LB2; MRGX1-HEK293 calcium flux, Fluo-4, BAM8-22 antagonism; stronger effect = lower value; 310,000 tested, 1.3% active;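 active = calcium-response B-score plate-corrected more than 3 library SD below zero, starting fluorescence within 5 deviations, no agonist response on first addition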;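 note: peak minus trough fluorescence over baseline after final BAM8-22 challenge near maximal dose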
RGS4 inh: inhibitors of human RGS4. B-score at 10 µM. P49798. 310,000 tested, 0.45% active. HEK293 M3R/RGS4 inducible, Fluo-4 calcium flux; stronger effect = higher value; triggered by carbachol at its EC20;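 active = B-score, a plate-corrected calcium signal, over three deviations above library mean, with baseline fluorescence within five deviations of library mean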;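 note: RGS4 expression induced by doxycycline in cells with stable M3 receptor; B-score is computed from the integrated fluorescence ratio over baseline after carbachol; higher B-score means a larger calcium signal and so more RGS4 inhibition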
Target sequence (P49798 whole entry, looked up): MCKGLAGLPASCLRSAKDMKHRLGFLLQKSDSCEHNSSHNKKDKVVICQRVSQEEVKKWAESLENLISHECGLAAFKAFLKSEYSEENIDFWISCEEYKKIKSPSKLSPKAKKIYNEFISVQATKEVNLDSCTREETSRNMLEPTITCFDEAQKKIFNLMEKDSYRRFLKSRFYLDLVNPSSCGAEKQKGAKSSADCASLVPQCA
MrgX1 ant reconf: human MrgX1 receptor antagonism, re-confirmation screen; shares compounds with MrgX1 antag; MrgX1-HEK293, BAM8-22 calcium flux, Fluo-4; stronger effect = lower value; remaining BAM8-22 calcium response % of control (stronger effect = lower value), % at 10 µM; 2,300 tested, 19% active;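 active = remaining agonist calcium response no higher than 100% minus 3 SD of agonist-only control wells, with starting fluorescence near control levels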;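 note: agonist BAM8-22 given at a near maximal EC90 to ECmax level; peak minus minimum fluorescence divided by baseline after agonist addition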
HEK293 Ca flux: MrgX1 antagonist counter-screen hit in parental HEK293 cells; shares compounds with MrgX1 antag; Fluo-4 calcium fluorescence, FDSS; fluorescence ratio F(max-min)/F0 at 10 µM; 4,000 tested, 2% active;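 active = duplicate-averaged calcium fluorescence ratio at least three times the standard deviation of buffer wells, a nonspecific response in parental cells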
HEK293 Ca counter: activity in parental HEK293 cells without MrgX1 | fluorescence ratio F(max-min)/F0 at 10 µM | shares compounds with MrgX1 antag | parental HEK293 calcium flux, Fluo-4 fluorescence ratio; stronger effect = higher value | 4,000 tested, 0.4% active;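 active = calcium fluorescence ratio, averaged over duplicates, at least 3 SD of the buffer-well ratio, meaning a nonspecific response in receptor-free cells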;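 note: untransfected parental HEK293 lacking MrgX1 used as counterscreen for MrgX1 allosteric activators; fluorescence change taken during the second addition on a kinetic imager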
HEK293 Ca cntr2: counter-screen for MrgX1 activators: effect in parental HEK293 cells. shares compounds with MrgX1 antag. Fluo-4 calcium fluorescence (FDSS); stronger effect = higher value. fluorescence ratio F(max-min)/F0 at 10 µM. 4,000 tested, 8.7% active. AID 624115;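 active = calcium fluorescence ratio at least three times the spread of buffer wells, meaning a non-specific response in parental cells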
* hit, by the source's call; i = inactive; x = no result given. Hits are enriched below; roughly 3.5% of the tested compounds scored in any of these assays.

SMILES	MrgX1 ag	MrgX1 allo act	RGS4 act	MrgX1 antag	RGS4 inh	MrgX1 ant reconf	HEK293 Ca flux	HEK293 Ca counter	HEK293 Ca cntr2
CS(=O)(=O)c1ccc(CNC(=O)C2(C(F)(F)F)C/C(=C/CCO)CCCO2)cc1 (stereo not given)	i	i	i	-4.77*	i	i	i	i	i
O=C(CN1CCN(S(=O)(=O)c2ccc(Cl)cc2)CC1)c1ccc(O)c(O)c1	i	i	i	i	i	x	x	x	x
CCOC(=O)C1=C(COC(=O)C(CC)Oc2ccccc2)NC(=O)NC1C (stereo not given)	i	i	i	i	i	x	x	x	x
O=C(/C=C/c1ccccc1)c1ccc2c(c1)OCO2	i	i	i	i	i	x	x	x	x
Cc1ccccc1-c1nc(CS(=O)(=O)CC(=O)NCCCN2CCN(C)CC2)c(C)o1	i	i	i	i	i	x	x	x	x
CCNC(=S)N/N=C/c1ccc(OCC(=O)Nc2ccc(C)cc2)cc1	i	i	i	-10.1*	i	i	i	i	i
CCCCNC(=O)c1cc2cc(CC)ccc2[nH]1	i	i	i	i	i	x	x	x	x
O=C(c1cc(-c2ccncc2)nc2ccc(Br)cc12)N1CCN(c2ccccn2)CC1	i	i	i	i	i	x	x	x	x
N#CCSc1nnc(C2CCCCC2)n1Cc1ccccc1	i	i	i	-7.1*	i	i	i	i	i
CC(C)Sc1nc(C(F)(F)F)cc(=O)n1-c1ccccc1	i	i	i	-8.2*	i	i	i	i	i
COc1ccccc1Nc1nc2ccccc2n1C	i	i	i	-4.81*	i	i	i	i	i
CCN(CC)CCN(C(=O)Cn1nnc(-c2ccc(C)o2)n1)C(C(=O)NC(C)(C)C)c1cccs1 (stereo not given)	i	i	i	i	i	x	x	x	x
Cc1cccc(NC(=O)c2oc3ccc(S(=O)(=O)N4CCOCC4)cc3c2C)c1C	i	i	i	-4.76*	i	i	i	i	i
Nc1c(C(=O)NCc2ccco2)c2nc3ccccc3nc2n1CCc1ccccc1F	i	i	i	-7.51*	i	i	i	i	i
O=C(NCCSCc1ccco1)Nc1cc(Cl)cc(Cl)c1	i	i	i	-5.38*	i	67.7%*	i	i	i
CCCNc1c(F)c(F)c2c(C)c3ccccc3nc2c1F	i	i	-7.49*	-6.04*	i	i	0.364*	i	89.9*
O=C(/C=C/c1ccccn1)c1ccc(Br)cc1O	i	i	x	i	x	x	x	x	x
Cc1nn2c(NCCN3CCOCC3)c3c(nc2c1-c1ccccc1)CCCC3	i	i	i	-5.91*	i	i	i	i	i
O=C(CNS(=O)(=O)c1ccccc1)N/N=C/c1ccccc1[N+](=O)[O-]	i	i	i	i	i	x	x	x	x
COc1ccc(N2CCN(C(=O)COC(=O)c3cnccn3)CC2)cc1	i	i	i	i	i	x	x	x	x
CC1(C)CC(=O)C=C(Nc2ccc([N+](=O)[O-])cc2)C1	i	i	i	i	i	x	x	x	x
COc1ccc(-c2cc(C(=O)N3CCN(C(c4ccccc4)c4ccccc4)CC3)no2)cc1OC	i	i	i	-5.33*	i	i	i	i	i
COc1cccc(/C=C2\CCc3ccccc3C2=O)c1	i	i	i	i	i	x	x	x	x
Cc1ccccc1CC1CCN(CCCNC(=O)Nc2ccccc2)CC1	i	i	i	i	i	x	x	x	x
O=C(CCS(=O)(=O)c1ccc(Br)cc1)N1CCN(c2ccccc2F)CC1	i	i	x	-5.44*	x	i	i	i	i
SMILES	MrgX1 ag	MrgX1 allo act	RGS4 act	MrgX1 antag	RGS4 inh	MrgX1 ant reconf	HEK293 Ca flux	HEK293 Ca counter	HEK293 Ca cntr2
CCOc1ccc(C(NC(C)=O)c2ccc(OC)c(OC)c2)cc1 (stereo not given)	i	i	i	-4.87*	i	i	i	i	i
CC(=O)N1CCN(c2ccc(C(N)=O)cc2[N+](=O)[O-])CC1	i	i	i	i	i	x	x	x	x
CC(=O)Nc1ccc(NC(=O)COC(=O)Cc2c[nH]c3ccccc23)cc1	i	i	i	-5.96*	i	i	i	i	i
NC(=O)c1csc(-c2ccncc2)n1	i	i	i	-5.65*	i	i	i	i	i
N=c1c2c(-c3ccccc3)c(-c3ccccc3)n(Cc3ccccc3)c2ncn1CCCn1ccnc1	i	i	i	i	i	x	x	x	x
Cc1cc(Br)ccc1NC(=O)CSc1nnc(CN2CCOCC2)n1C	i	i	i	i	i	x	x	x	x
C=C(C)CSc1nc2c(c(=O)[nH]c(=O)n2C)n1Cc1ccccc1	i	i	i	-4.82*	i	82.9%*	i	i	i
CC1Sc2ccc(S(=O)(=O)CCC(=O)NCc3cccs3)cc2NC1=O (stereo not given)	i	i	i	i	i	x	x	x	x
Cc1cccc(NC(=O)CSc2nnc(CNC(=O)c3ccc(S(=O)(=O)N(C)C)cc3)n2-c2ccc(F)cc2)c1	i	i	i	i	i	x	x	x	x
CN(C(=O)c1cccs1)c1ccccc1C(=O)O	i	i	i	-5.72*	i	i	i	i	i
COc1ccc(C(=O)Nc2nc(-c3cccs3)cs2)cc1	i	i	i	-7.65*	i	i	i	i	i
Cc1cc(OC(=O)c2ccccc2[N+](=O)[O-])c([N+](=O)[O-])c(=O)[nH]1	i	i	i	i	i	x	x	x	x
Cc1nc(-c2ccccc2)nc2sc(C(=O)c3ccc(F)cc3)c(N)c12	i	i	i	-4.62*	i	77.8%*	i	i	i
Nc1nonc1-c1nc2ccccc2n1CC(=O)NC1CCCC1	i	i	i	i	i	x	x	x	x
COc1ccccc1NS(=O)(=O)c1cccc(C(=O)NNC(=O)c2ccc(O)c(Cl)c2)c1	i	i	i	i	i	x	x	x	x
